# Shown are actives, neighbours in structure and some others; about 1.8% of the full set was active somewhere.
# Casp6 inh: human caspase-6 inhibitors, primary screen, biochemical, VEID-R110 fluorescence, single point, set 2; purified caspase-6, Z-VEID-R110 cleavage fluorescence; 0.53% of 350,000 active; inhibition, % at 12.5 µM; P55212; AID 686996, 2013;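 active = mean inhibition across replicates at least about 35%, with every replicate also reaching that limit, limit read from the data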
# MBD2 inh: inhibitors of MBD2 binding to methylated DNA, primary screen, biochemical, TR-FRET, DNA-binding domain, human; Methyl-CpG-binding domain protein 2 (Homo sapiens), Q9UBB5; MBD2 binding to methylated oligonucleotide; inhibition, % at 4.4 µM; 0.31% of 370,000 active; AID 686964, 2013; in the data active = inhibition above about 13%
# TDP2 absorb: human TDP2 enzyme inhibitors, primary screen, biochemical, epi absorbance, recombinant enzyme; Tyrosyl-DNA phosphodiesterase 2 (Homo sapiens), O95551; T5PNP hydrolysis, p-nitrophenol absorbance 415 nm; inhibition, % at 12.8 µM; 0.34% of 370,000 active;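 active = inhibition above the mean of all tested compounds plus 3 SD, set per campaign, cut at about 25% in these data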
# Target sequence (O95551 whole entry, looked up): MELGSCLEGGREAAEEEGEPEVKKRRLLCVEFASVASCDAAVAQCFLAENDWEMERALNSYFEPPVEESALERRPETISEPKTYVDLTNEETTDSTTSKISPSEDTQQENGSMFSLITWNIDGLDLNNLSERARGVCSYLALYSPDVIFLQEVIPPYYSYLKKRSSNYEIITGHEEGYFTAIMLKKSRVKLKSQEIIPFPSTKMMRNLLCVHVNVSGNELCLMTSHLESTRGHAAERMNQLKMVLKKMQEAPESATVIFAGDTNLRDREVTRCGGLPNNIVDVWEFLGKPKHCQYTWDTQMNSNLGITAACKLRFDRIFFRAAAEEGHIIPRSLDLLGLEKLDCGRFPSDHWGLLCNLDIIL
#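 Assay system: recombinant human TDP2 / Reagent: T5PNP substrate at 5 mM, a TopII-DNA adduct mimic / Measured by: epi absorbance from released p-nitrophenol / Evaluation: % inhibition relative to enzyme-containing and enzyme-free wells / Control set: enzyme-free and DMSO wells / Replicates: each compound tested once, singlicate / Schedule: enzyme reaction with compound for 2 h at 37 °C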
# UHRF1 binding: UHRF1 methylated DNA binding inhibitors, primary screen, counter-screen for MBD2 inhibitor project, biochemical, TR-FRET, human UHRF1, single concentration. UHRF1 binding to methylated oligo. E3 ubiquitin-protein ligase UHRF1 (Homo sapiens), Q96T88. inhibition, % at 4.4 µM. 0.75% of 370,000 active. AID 687016, 2013; in the data active = inhibition above about 21%;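 also: UHRF1 SRA domain binding a hemimethylated CpG hairpin DNA probe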
# NSD2 inh: NSD2 histone methyltransferase inhibitors, primary screen, biochemical, AlphaScreen, single concentration, set 2; Histone-lysine N-methyltransferase NSD2 (Homo sapiens), O96028; NSD2 peptide methylation, 120 min; inhibition, % at 12.5 µM; 0.54% of 310,000 active; AID 743445, 2014; in the data active = inhibition above about 50%
# LEDGF integ inh: blockers of LEDGF/p75-dependent integrase strand transfer – biochemical, TR-FRET, high throughput, primary screen; TR-FRET IN-LEDGF/p75 DNA integration, Eu/Cy5; inhibition, % at 3.7 µM; 0.64% of 370,000 active; AID 743269, 2014;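 active = inhibition above the screen-wide mean plus 3 SD, cut at about 13% in these data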;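 also: signal is the Cy5 over europium emission ratio at 671 and 618 nm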
# Numbers stand for hits; 0 = inactive; - = not tested or not shown.
SMILES,Casp6 inh,MBD2 inh,TDP2 absorb,UHRF1 binding,NSD2 inh,LEDGF integ inh
CC(C)CCNCC(O)CON=C1c2ccccc2-c2ccccc21 (centres undefined),0,0,0,25,-,0
O=S(c1ccccc1O)S(=O)c1ccccc1O (centres undefined),62,0,0,0,0,0
N#C/C(=C/c1ccc(N2CCCCC2)o1)C(=O)Nc1ccc(Cl)cc1,-,0,0,54.2,0,0
CCOc1cc(/C=N/NC(=O)c2cc(C3CC3)[nH]n2)ccc1O,0,0,0,21.2,0,0
CCOc1ccccc1N(CC(=O)N(C)Cc1ccccc1)S(=O)(=O)c1ccccc1,0,0,0,23,0,0
O=C1c2nc3cc(-c4ccco4)[nH]n3c(=O)c2CN1Cc1ccccc1,71,0,0,0,0,0
CC(=O)c1cccc(Nc2nc(-c3ccccc3)nc3ccccc23)c1,0,0,0,0,0,0
FC(F)c1nc2ccccc2[nH]1,0,0,0,0,0,0
Cc1ccc(NC(=O)C2(C)CCN2C(=O)CCC2CCCC2)cc1C (centres undefined),0,0,0,0,0,0
Cn1c(N)c(N=O)c(=O)n(C)c1=S,60,0,0,0,0,0
COc1cc(C(=O)NNC(=O)c2ccc(NC(=O)C(C)(C)C)cc2)cc(OC)c1OC,0,0,0,32,0,0
CO[C@@H]1CN(C)C(=O)c2ccc(NC(=O)C3CC3)cc2OC[C@H](C)N(C(=O)NC(C)C)C[C@H]1C,0,-,-,-,-,-
COc1ccccc1Cn1[nH]nnc1=S,0,0,0,0,101.2,0
CCOc1ccc(Br)cc1S(=O)(=O)Nc1cccc(S(=O)(=O)N(C)c2ccccc2)c1,0,0,0,23,0,0
O=C(Cc1cccnc1)N1CC2(C1)[C@H](c1ccccc1)[C@@H](CO)N2C(=O)C1CCCC1,0,-,-,-,-,-
O=C1C(=O)c2c(C(=O)c3ccccc3)coc2-c2ccccc21,0,0,0,0,0,0
O=C(Nc1nncs1)c1cccnc1Cl,-,0,0,24.9,0,0
OC[C@H]1[C@H](c2ccc(-c3ccc(F)cc3)cc2)[C@@H]2CN(Cc3cccnc3)CCCCN12,60,-,-,-,-,-
COc1ccc(NC(=O)Nc2ccc3c(c2)C(=O)N([C@H](C)CO)C[C@H](C)[C@@H](CN(C)C(=O)Nc2cccc4ccccc24)OCCCC[C@@H](C)O3)cc1,0,-,-,-,-,-
COc1ccc(C(=O)Nc2ccc3c(c2)C(=O)N(C)C[C@@H](OC)[C@@H](C)CN[C@@H](C)CO3)cc1,0,-,-,-,-,-
CCCC(=O)Nc1ccc2c(c1)OC[C@H](C)N(Cc1ccc(-c3ccccn3)cc1)C[C@@H](C)[C@@H](OC)CN(C)C2=O,0,-,-,-,-,-
CCOc1ccc(CNC(=O)CCc2cn(C)c3ccccc23)cc1OC,0,0,0,59,0,0
CO[C@H]1CN(C)C(=O)c2ccc(NC(=O)C3CCCC3)cc2OC[C@H](C)N(S(C)(=O)=O)C[C@H]1C,0,-,-,-,-,-
COc1cc(/C=C2\SC(=S)N(CC(=O)O)C2=O)ccc1OS(=O)(=O)c1ccc(C)cc1,40.9,0,0,25.9,0,0
COc1ccc(NC(=O)Cn2cc(C(C)=O)c3ccccc32)cc1,0,0,0,94,0,0
NC(=O)c1ccc(N=C2C(=O)Nc3ccc([N+](=O)[O-])cc32)cc1,0,0,44,0,-,0
COc1cc(N)c(C(O)c2nccc3cc(OC)c(OC)cc23)cc1OC (centres undefined),0,0,0,0,0,0
Cc1ccc(N(C)S(=O)(=O)c2nnc(NC(=O)c3ccco3)s2)cc1,0,0,0,0,0,0
C=CCNC(=O)C(=O)NCC(c1ccc2c(c1)OCO2)N1CCOCC1 (centres undefined),0,0,0,0,0,0
CO[C@H]1CN(C)C(=O)c2cc(NS(=O)(=O)Cc3ccccc3)ccc2OC[C@@H](C)NC[C@H]1C,0,-,-,-,-,-

# Screens from PubChem BioAssay.
